In the RNAGym collection of RNA variant scans (doi:10.1126/science.aae0568):
Fewer inactive variants are shown than the library holds.

B1: tRNA (parent)
chain: GUUCCGUUGGCGUAAUGGUAACGCGUCUCCCUCCUAAGGAGAAGACUGCGGGUUCGAGUCCCGUACGGAACG

Variants of: B1
Test: yeast fitness relative to wild type (ratio to wild type); higher = fitter; tRNA-Arg(CCU), competitive growth, 37 C, YPD
Outline: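 Variants of the tRNA-Arg(CCU) gene were chemically synthesised with a 3% per-site mutation rate across 69 sites and placed at the native genomic locus in Saccharomyces cerevisiae. Six parallel replicates of the pooled strains were competed in YPD at 37°C for 24 hours, and gene amplicons from the start and end populations were read by 100-nucleotide paired-end sequencing. Darwinian fitness relative to wild type was derived from changes in genotype frequencies. Genotypes required ≥ 100 starting reads, and estimates < 0.5 were set to 0.5.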

Row | Variant | yeast fitness
1 | U3C C4U A70U | 0.841
2 | U3C C4U C5G U16C C24G A42C G58A | ≤ 0.5
3 | U3C C4U C24G C49U C60U C61A | ≤ 0.5
4 | U3C C4U C24U C62U A69U | 0.638
5 | U3C C4U C55U | 0.699
6 | U3C C4U G10A C30U C49U | 0.598
7 | U3C C5A A15U A20G | ≤ 0.5
8 | U3C C5A C11G A20U G25C G56A G58A G67C | ≤ 0.5
9 | U3C C5A C11G A20U G25C U32A | ≤ 0.5
10 | U3C C5A C55A C60A | ≤ 0.5
11 | U3C C5A G18C A45C G56C C60U G68U | ≤ 0.5
12 | U3C C5A U8A G25A A45G | ≤ 0.5
13 | U3C C5G | 0.761
14 | U3C C5G A14U A43G G67C | ≤ 0.5
15 | U3C C5G A15C C27G A69U | ≤ 0.5
16 | U3C C5G A15G | ≤ 0.5
17 | U3C C5G A21U A42C A70G | 0.542
18 | U3C C5G C11G | ≤ 0.5
19 | U3C C5G C11G A45C | ≤ 0.5
20 | U3C C5G C24A | ≤ 0.5
21 | U3C C5G C30G A36C | ≤ 0.5
22 | U3C C5G C34U | ≤ 0.5
23 | U3C C5G C61U | ≤ 0.5
24 | U3C C5G G17A A40C U59C | ≤ 0.5

Row | Variant | yeast fitness
25 | U3C C5G G38A A65G C66G | ≤ 0.5
26 | U3C C5G G63C C66G | ≤ 0.5
27 | U3C C5G G67U | 0.542
28 | U3C C5G U19G C31A C46A G56A A57U | ≤ 0.5
29 | U3C C5U A21G C34G | ≤ 0.5
30 | U3C C5U A37G A43C C62U | ≤ 0.5
31 | U3C C5U A37U C49U U53C | 0.597
32 | U3C C5U C22U A40U A43U | ≤ 0.5
33 | U3C C5U C33G C34U G38C U47A | ≤ 0.5
34 | U3C C11A | 0.65
35 | U3C C11A A21G U28C U32G | ≤ 0.5
36 | U3C C11A C27G C33A | 0.579
37 | U3C C11A C27G C33A A43C C46A A70U | 0.528
38 | U3C C11A C27G C33A C46A | 0.541
39 | U3C C11A C31A | 0.556
40 | U3C C11A C31A A42G G68C | ≤ 0.5
41 | U3C C11A C31A G68C | 0.582
42 | U3C C11A U19G C24A A40C A45U | ≤ 0.5
43 | U3C C11A U32G G39A C61A C62A | ≤ 0.5
44 | U3C C11G | 0.608
45 | U3C C11G A37G | 0.563
46 | U3C C11G G41C | ≤ 0.5
47 | U3C C11U A14C A21U A36C G58C | 0.562
48 | U3C C11U A40U G58A | 0.627

Row | Variant | yeast fitness
49 | U3C C11U C31U | 0.782
50 | U3C C11U C46U | 1.1
51 | U3C C11U G17A C49U | ≤ 0.5
52 | U3C C11U G18C C66U | 0.516
53 | U3C C11U U53C | 0.588
54 | U3C C22A | 0.79
55 | U3C C22A A45C C62G A65U | 0.64
56 | U3C C22A A70C | 0.607
57 | U3C C22A C33A | ≤ 0.5
58 | U3C C22G A69U | 0.667
59 | U3C C22G A70U | 0.8
60 | U3C C22G C29A A42C | ≤ 0.5
61 | U3C C22G C31U U53C | ≤ 0.5
62 | U3C C22G C61U A65U | 0.596
63 | U3C C22G C62U | 0.64
64 | U3C C22G G25A | 1.02
65 | U3C C22U | 0.824
66 | U3C C22U A36U C62U | ≤ 0.5
67 | U3C C22U C31U | 0.691
68 | U3C C24A C29U G67U | 0.522
69 | U3C C24A C55A | ≤ 0.5
70 | U3C C24A C62A A65C | ≤ 0.5
71 | U3C C24G | 0.642
72 | U3C C24G A43C G48A G58A G68C | ≤ 0.5

Row | Variant | yeast fitness
73 | U3C C24G C31G C61G | ≤ 0.5
74 | U3C C24G C33G C66U | ≤ 0.5
75 | U3C C24G C61U | 0.528
76 | U3C C24G G50C G68C | ≤ 0.5
77 | U3C C24U A42C | 0.663
78 | U3C C24U C55G | ≤ 0.5
79 | U3C C24U C55G A70U | ≤ 0.5
80 | U3C C24U C62U | 0.725
81 | U3C C24U U26C G63A A65G | ≤ 0.5
82 | U3C C27A C31G | 0.604
83 | U3C C27G | 0.714
84 | U3C C27G C33A G51A | ≤ 0.5
85 | U3C C27G C33G A42G A45G | ≤ 0.5
86 | U3C C27G C33G G51C C60U C61U | ≤ 0.5
87 | U3C C27G C33U A43U | ≤ 0.5
88 | U3C C27G C49A A70G | 0.593
89 | U3C C27G C49G | ≤ 0.5
90 | U3C C27G G39A C46U G67A | ≤ 0.5
91 | U3C C27G G48C | 0.522
92 | U3C C27U A69U | 0.806
93 | U3C C27U C30U U53A A69C | ≤ 0.5
94 | U3C C27U G56A C61A | ≤ 0.5
95 | U3C C27U G58C A69C | 0.793
96 | U3C C29G | 0.679

Row | Variant | yeast fitness
97 | U3C C29G C30G A37C G39A | ≤ 0.5
98 | U3C C29G C46U C49U U59G A65U G68A | ≤ 0.5
99 | U3C C29G G38A A43G G50A | ≤ 0.5
100 | U3C C29G G56A C62G C66G | ≤ 0.5
101 | U3C C29U | 0.844
102 | U3C C29U A36U C66U G67A | ≤ 0.5
103 | U3C C29U C60G | 0.568
104 | U3C C30A A40U | 0.634
105 | U3C C30A A65G | 0.702
106 | U3C C30A A69U | 0.745
107 | U3C C30A C61U | 0.678
108 | U3C C30A G51A | 0.602
109 | U3C C30G | 0.677
110 | U3C C30G A43C C60G C66G A69G | ≤ 0.5
111 | U3C C30G A43C G48A | ≤ 0.5
112 | U3C C30G A43C G67C | ≤ 0.5
113 | U3C C30G C31U C60G C61G | 0.571
114 | U3C C30G C62A | ≤ 0.5
115 | U3C C30G G52A A70U | 0.641
116 | U3C C30U C33G | ≤ 0.5
117 | U3C C30U C46A U54A A57G | ≤ 0.5
118 | U3C C30U G38A G44C U54A | ≤ 0.5
119 | U3C C31G | 0.86
120 | U3C C31G A57G | 0.589

Row | Variant | yeast fitness
121 | U3C C31G G51C | 0.55
122 | U3C C31G G67U | ≤ 0.5
123 | U3C C31G U32C G38C C46G G48C G68C | ≤ 0.5
124 | U3C C31G U59A | ≤ 0.5
125 | U3C C31U | 0.891
126 | U3C C31U A40C | 0.654
127 | U3C C31U A42G | 0.798
128 | U3C C31U A43G A69U | 0.733
129 | U3C C31U A69U | 0.782
130 | U3C C31U A70G | 0.812
131 | U3C C31U C49U | 0.919
132 | U3C C31U C61A | 0.567
133 | U3C C31U C62G | 0.665
134 | U3C C31U C66U | 0.898
135 | U3C C31U G44A | 0.721
136 | U3C C31U G48A | 0.734
137 | U3C C31U G52C | 0.591
138 | U3C C31U G63A | 0.771
139 | U3C C31U G67C | 0.797
140 | U3C C31U U47C | 0.864
141 | U3C C31U U59G | 0.579
142 | U3C C33G C55U | ≤ 0.5
143 | U3C C33G C60A | ≤ 0.5
144 | U3C C33G C60A C66G | ≤ 0.5

Row | Variant | yeast fitness
145 | U3C C34A | 0.665
146 | U3C C34A A37C G39A A45G C62U | 0.534
147 | U3C C34A G44A G52A C55U A70G | ≤ 0.5
148 | U3C C34A G44A G52A U53C C55U | 0.527
149 | U3C C34A G44A U54A | ≤ 0.5
150 | U3C C34A G52A | ≤ 0.5
151 | U3C C34G A65G | 0.757
152 | U3C C34U | 0.789
153 | U3C C34U U53C | ≤ 0.5
154 | U3C C46A G48A C66U | 0.629
155 | U3C C46A G56A | 0.699
156 | U3C C46A G58C | 1.04
157 | U3C C46G A69U | 0.807
158 | U3C C46G C62A | 0.564
159 | U3C C46U | 0.892
160 | U3C C46U A65U | 0.739
161 | U3C C46U A69U | 0.789
162 | U3C C46U U54A | ≤ 0.5
163 | U3C C46U U64C | 0.802
164 | U3C C49A G51C | 0.694
165 | U3C C49G U59A | ≤ 0.5
166 | U3C C49U | 0.891
167 | U3C C49U A70C | 0.751
